Measurements reported in ChEMBL document CHEMBL3797028, “Novel S1P1 receptor agonists - Part 4: Alkylaminomethyl substituted aryl head groups” (Eur J Med Chem, 2016).

Key:
[1] = molecular target: Sphingosine 1-phosphate receptor 3 (Homo sapiens, UniProt Q99500); assay: Agonist activity at human recombinant S1PR3 expressed in CHO cell membranes assessed as [35S]GTPgammaS binding preincubated for 30 mins followed by [35S]GTPgammaS addition measured after 1 hr by topcount analysis; format: functional
Method in brief: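 Membranes from CHO cells expressing recombinant human S1P1 or S1P3 were used. Buffer was 20 mM Hepes pH 7.4, 100 mM NaCl, 5 mM MgCl2, 0.1% fatty-acid-free BSA, 2.5% DMSO and 50 pM 35S-GTPgammaS. GDP was […] for S1P3. Compound was preincubated 30 min at rt, then incubated 1 h at rt with 35S-GTPgammaS. Bound label was collected by filtration and counted. Specific binding was taken against 10 uM S1P. EC50 was the 50%-of-specific-binding concentration, reported as the geometric mean of at least three independent duplicate runs.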

[2] = molecular target: Sphingosine 1-phosphate receptor 1 (Homo sapiens, UniProt P21453); assay: Agonist activity at human recombinant S1PR1 expressed in CHO cell membranes assessed as [35S]GTPgammaS binding preincubated for 30 mins followed by [35S]GTPgammaS addition measured after 1 hr by topcount analysis
[3] = Selectivity ratio of EC50 for human recombinant S1PR3 expressed in CHO cell membranes to EC50 for human recombinant S1PR1 expressed in CHO cell membranes; format: cell-based
Method in brief: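 Compound and membranes are pre-incubated 30 min at rt, then incubated 1 h at rt, filtered and counted. EC50 is the concentration giving 50% of S1P-defined specific binding, as the geometric mean of ≥3 independent duplicate runs. Ratio = EC50 S1PR3/EC50 S1PR1.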

[4] = Apparent intrinsic clearance in Wistar rat liver microsomes at 1 uM after 2.5 to 15 mins by LC-MS/MS analysis in presence of NADPH; format: ADME; conditions: read-out: CLH(app)
Method in brief: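 Compound at 1 uM starting concentration was depleted by 0.5 mg/mL rat liver microsomes in 100 mM sodium phosphate pH 7.4 at 37 °C, with shaking under air. Reactions were started with an NADPH-regenerating system. Samples were taken at 0, 2.5, 5, 10 and 15 min, quenched in ice-cold methanol and analysed by LC-MS/MS. CLint,app came from first-order decay fitting.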

[5] = Distribution coefficient, log D between 1-octonol and phosphate buffer at pH 7; format: physicochemical; conditions: 1-octanol/phosphate buffer
Method in brief: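 Partition was between 1-octanol and phosphate buffer at pH 7.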

[6] = Fraction unbound in Wistar rat liver microsomes incubated for 6 hrs by LC-MS/MS based equilibrium dialysis method; format: ADME
Method in brief: (§1)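 Rapid equilibrium dialysis was run on a shaker for 6 h at 37 °C. The donor side held rat plasma (pH 7.2–7.6) or 1 mg/mL rat liver microsomes in phosphate buffer pH 7.4. The receiver side held phosphate buffer pH 7.4. Both sides were measured by LC-MS/MS to give free fraction and recovery.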

[7] = Fraction unbound in Wistar rat plasma incubated for 6 hrs by LC-MS/MS based equilibrium dialysis method; format: ADME, cell-free; method in brief: as §1
[8] = Drug recovery in Wistar rat liver microsomes incubated for 6 hrs by LC-MS/MS based equilibrium dialysis method; format: ADME; conditions: read-out: Drug recovery; method in brief: as §1
Rattus norvegicus [9] = assay: Change in circulating lymphocyte count in Wistar rat at 10 mg/kg administered as single dose through oral gavage after 24 hrs relative to control; format: functional
Method in brief: (§2)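 Male Wistar rats (RccHan:WIST; n = 6) were given a single oral gavage dose of compound in DMSO plus 7.5% succinylated gelatine (final 5% DMSO). Blood lymphocytes were counted just before dosing and at later timepoints. Percent change was calculated per animal relative to the pre-dose value and compared with a vehicle-treated group, reported as the mean. A ±15% change was treated as baseline, and a reduction of about 60% or more as maximal.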

Rattus norvegicus [10] = assay: Change in circulating lymphocyte count in Wistar rat at 10 mg/kg administered as single dose through oral gavage after 6 hrs relative to control; format: functional; method in brief: as §2
Rattus norvegicus [11] = assay: Change in circulating lymphocyte count in Wistar rat at 10 mg/kg administered as single dose through oral gavage after 3 hrs relative to control; format: functional; method in brief: as §2
Liver microsome = assay: Unbound fraction corrected apparent intrinsic clearance in Wistar rat liver microsomes at 1 uM after 2.5 to 15 mins by LC-MS/MS analysis in presence of NADPH; format: ADME
Method in brief: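 Apparent CLint was measured by microsomal substrate depletion: 1 uM start, 0.5 mg/mL rat liver microsomes, pH 7.4, 37 °C, NADPH-regenerating system, sampling 0–15 min, LC-MS/MS. It was then divided by the unbound microsomal fraction, which was determined by rapid equilibrium dialysis of 1 mg/mL microsomes for 6 h at 37 °C.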

[12] = Apparent oral clearance in Wistar rat plasma at 1 to 10 mg/kg administered through gavage by LC-MS/MS analysis; format: ADME, organism-based
Method in brief: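 Male Wistar rats received a single oral gavage dose of compound dissolved in DMSO and added to 7.5% succinylated gelatine in water (final 5% DMSO). EDTA plasma was spun at 3000 g for 10 min at 4 °C and analysed by LC-MS/MS after protein precipitation. Oral clearance was estimated from the plasma concentration–time data. In vivo intrinsic clearance used the well-stirred liver model, assuming complete absorption.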

[13] = Plasma concentration in Wistar rat at 10 mg/kg administered as single dose through oral gavage after 3 hrs by LC-MS/MS analysis; format: ADME, organism-based
Method in brief: (§3)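 Single oral gavage dose to male Wistar rats in DMSO/7.5% succinylated gelatine (final 5% DMSO). Blood was drawn into EDTA at the lymphocyte-count timepoints. Plasma was prepared at 3000 g for 10 min at 4 °C and analysed by LC-MS/MS after protein precipitation.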

[14] = Plasma concentration in Wistar rat at 10 mg/kg administered as single dose through oral gavage after 6 hrs by LC-MS/MS analysis; format: ADME, organism-based; method in brief: as §3
[15] = Plasma concentration in Wistar rat at 10 mg/kg administered as single dose through oral gavage after 24 hrs by LC-MS/MS analysis; format: ADME, organism-based; method in brief: as §3
Rattus norvegicus [16] = organism: Rattus norvegicus; assay: Intrinsic clearance in rat liver microsomes scaled to body weight; conditions: in vitro

Sphingosine 1-phosphate receptor 3, sequence (Q99500 whole entry): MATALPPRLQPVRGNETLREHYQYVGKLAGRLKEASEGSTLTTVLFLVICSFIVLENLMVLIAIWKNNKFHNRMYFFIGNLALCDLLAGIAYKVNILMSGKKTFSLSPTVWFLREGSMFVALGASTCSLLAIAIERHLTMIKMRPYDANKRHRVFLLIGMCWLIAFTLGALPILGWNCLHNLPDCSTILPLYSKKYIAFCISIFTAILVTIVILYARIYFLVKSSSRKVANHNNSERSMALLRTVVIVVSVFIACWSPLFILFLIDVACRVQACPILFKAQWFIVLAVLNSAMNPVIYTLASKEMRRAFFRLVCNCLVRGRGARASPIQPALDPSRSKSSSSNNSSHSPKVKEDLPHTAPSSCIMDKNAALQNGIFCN
Sphingosine 1-phosphate receptor 1, sequence (P21453 whole entry): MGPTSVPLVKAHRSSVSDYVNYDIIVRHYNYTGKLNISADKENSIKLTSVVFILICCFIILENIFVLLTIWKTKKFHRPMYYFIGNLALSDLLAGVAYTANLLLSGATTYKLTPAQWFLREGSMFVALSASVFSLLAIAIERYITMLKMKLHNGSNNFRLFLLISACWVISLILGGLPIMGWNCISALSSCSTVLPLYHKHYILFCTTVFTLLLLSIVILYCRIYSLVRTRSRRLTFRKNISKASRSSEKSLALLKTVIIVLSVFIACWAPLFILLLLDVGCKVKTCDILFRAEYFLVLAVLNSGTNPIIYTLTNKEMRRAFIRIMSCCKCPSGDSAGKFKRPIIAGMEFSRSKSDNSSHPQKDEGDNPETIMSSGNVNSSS

Structure (SMILES) | EC50 [1] | EC50 [2] | Ratio EC50 [3] | microsomal CLint at 1 µM [4] | logD [5] | fraction unbound at 6 h [6] | fraction unbound at 6 h [7] | recovery at 6 h [8] | Activity (Rattus norvegicus [9]) | Activity (Rattus norvegicus [10]) | Activity (Rattus norvegicus [11]) | CL free (Liver microsome) | CL/F [12] | concentration at 3 h [13] | concentration at 6 h [14] | concentration at 24 h [15] | CL (Rattus norvegicus [16])
CCc1cc(-c2noc(-c3ccc(CN(C)CC(C)C)c(C)c3)n2)cc(C)c1OC[C@@H](O)CNC(=O)CO | 570 nM | 13 nM | 44 | 74 µL/min/mg | > 4.1 | 0.001 | < 0.001 | < 80% |  |  |  |  |  |  |  |  | 
CCc1cc(-c2nc(-c3cc(C)c(OC[C@@H](O)CNC(=O)CO)c(CC)c3)no2)ccc1CN(C)C | 480 nM | 1.3 nM | 369 | 1010 µL/min/mg | 3.8 | 0.11 | 0.005 | < 80% | 27% | -61% | -56% | 9200 µL/min/mg |  |  |  |  | 
CCCCN(C)Cc1cc(C)cc(-c2nc(-c3cc(C)c(OC[C@@H](O)CNC(=O)CO)c(CC)c3)no2)c1 | 425 nM | 2.6 nM | 163 | 183 µL/min/mg | > 4.1 | 0.025 | < 0.001 | < 80% | -6% | -57% | -60% | 7300 µL/min/mg |  |  |  |  | 
CCc1cc(-c2noc(-c3cc(C)nc(CN(C)CC(C)C)c3)n2)cc(C)c1OC[C@@H](O)CNC(=O)CO | 560 nM | 3.2 nM | 175 | 197 µL/min/mg | 3.8 | 0.18 | 0.004 | < 80% | 1% | -75% | -80% | 1090 µL/min/mg | 80 mL/min/kg | 385 ng/mL | 176 ng/mL | < 2 ng/mL | 1970 mL/min/kg
CCc1cc(-c2noc(-c3cc(C)c(CN(C)C)s3)n2)cc(C)c1OC[C@@H](O)CNC(=O)CO | 660 nM |  |  | 1220 µL/min/mg | 3.2 | 0.15 | 0.012 |  | 5% | -56% | -64% | 8100 µL/min/mg | 275 mL/min/kg | 106 ng/mL | 31 ng/mL | < 4 ng/mL | 14600 mL/min/kg
CCc1cc(-c2noc(-c3cc(C)cc(CN(C)CC)c3)n2)cc(C)c1OC[C@@H](O)CNC(=O)CO | 1250 nM | 3.6 nM | 347 | > 1250 µL/min/mg | 3.4 | 0.25 | 0.012 | < 80% | 24% | -58% | -57% | > 5000 µL/min/mg |  |  |  |  | 
CCc1cc(-c2noc(-c3cc(C)cc(CN(C)C)c3)n2)cc(C)c1OC[C@@H](O)CNC(=O)CO | 2000 nM |  |  | > 1250 µL/min/mg | 2.8 | 0.26 | 0.029 |  | 21% | -37% | -44% | > 4800 µL/min/mg |  |  |  |  | 
CCCN(C)Cc1sc(-c2nc(-c3cc(C)c(OC[C@@H](O)CNC(=O)CO)c(CC)c3)no2)cc1C | 120 nM | 0.6 nM | 200 |  |  |  |  |  |  |  |  |  |  |  |  |  | 
CCc1cc(-c2noc(-c3cc(CN(C)CC(C)C)cc(C(C)C)c3)n2)cc(C)c1OC[C@@H](O)CNC(=O)CO | 1.4 nM | 1.1 nM | < 2 |  |  |  |  |  |  |  |  |  |  |  |  |  | 
CCc1cc(-c2noc(-c3ccc(C)c(CN(C)C)c3)n2)cc(C)c1OC[C@@H](O)CNC(=O)CO | > 10000 nM | 385 nM | > 26 |  |  |  |  |  |  |  |  |  |  |  |  |  | 
CCc1cc(-c2noc(-c3ccc(CN(C)C)s3)n2)cc(C)c1OC[C@@H](O)CNC(=O)CO | > 10000 nM | 5.4 nM | > 1850 |  |  |  |  |  |  |  |  |  |  |  |  |  | 
CCCN(C)Cc1sc(-c2nc(-c3cc(C)c(OC[C@@H](O)CNC(=O)CO)c(CC)c3)no2)cc1CC | 20 nM | 0.5 nM | 40 |  |  |  |  |  |  |  |  |  |  |  |  |  | 
CCc1cc(-c2noc(-c3ccc(CN(C)CC)c(C)c3)n2)cc(C)c1OC[C@@H](O)CNC(=O)CO | 910 nM | 14 nM | 65 |  |  |  |  |  |  |  |  |  |  |  |  |  | 
CCc1cc(-c2noc(-c3cc(C)nc(CN(C)C)c3)n2)cc(C)c1OC[C@@H](O)CNC(=O)CO | > 10000 nM | 40 nM | > 250 |  |  |  |  |  |  |  |  |  |  |  |  |  | 
CCc1cc(-c2noc(-c3cc(C)nc(CN(CC)CC)c3)n2)cc(C)c1OC[C@@H](O)CNC(=O)CO | 8100 nM | 45 nM | 180 |  |  |  |  |  |  |  |  |  |  |  |  |  | 
